# Assay results as given in PMC11923060 (Scientific Reports, 2025).
# Experiments:
# testes [1] = assay: Immunofluorescence of tight junction proteins in testicular tissue; format: in vivo, Kunming mice; conditions: Days 20 and 40, + LPS, compared to the LPS group, n = 10 mice/group
# testes [2] = assay: Western blot of junction proteins in testicular tissue; format: in vivo, Kunming mice; conditions: Days 20 and 40, + LPS, vs LPS group, n = 10 mice/group
# Procedure, shortened: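 Male Kunming mice (8–10 wk), n = 10/group, gavaged with test peptide 0.5 mg/kg or antibiotic control 25 mg/kg in 200 µL saline for 20 d (10 doses) or 40 d (20 doses), then one i.p. LPS 5 mg/kg; killed 24 h later. ~100 mg testis homogenized in RIPA/protease inhibitors; PVDF blocked in skim milk 2 h, primary antibody overnight 4 °C, secondary 2 h, ECL.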
substance,measurement,setting,value
polymyxin B,expression of Claudin-1 (immunofluorescence),testes [1],significant increases
same,expression of N-cadherin (immunofluorescence),testes [1],significant increases
same,protein expression of TWIST1 (Western blot),testes [2],significantly inhibited
